Measurements: ChEMBL document CHEMBL1132564, “Antitumor benzothiazoles. 7. Synthesis of 2-(4-acylaminophenyl)benzothiazoles and investigations into the role of acetylation in the antitumor activities of the parent amines” (J Med Chem, 1999)

Experiments:
[1] = system: MDA-MB-468; test: In vitro antitumor activity against MDA-468 carcinoma cell line.; type: functional, cell-based; settings: Homo sapiens
Method in brief: (§1)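 MTT assay, 7-day format: 250–300 cells/well, adhered 24 h drug-free, then compound 1 pM–100 μM (n = 8), final DMSO <0.25%; RPMI 1640/10% FCS, 37 °C, 5% CO2. MTT added after exposure, 4 h, formazan dissolved in DMSO–glycine (4:1), absorbance 550 nm.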

[2] = system: MCF7; test: In vitro antitumor activity against MCF-7 carcinoma cell line.; type: functional, cell-based; settings: Homo sapiens; method in brief: as §1
[3] = system: NCI; test: In vitro antitumor activity against carcinoma cell lines by 2-day assay; type: functional, Homo sapiens
Method in brief: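 NCI panel sulforhodamine B assay: line-specific seeding, 24 h drug-free, then five 10-fold dilutions (top 10^-4 M) for 2 days; growth inhibition from protein-stain optical density change; mean log GI50 across panel.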

[4] = system: HT-29; test: In vitro antitumor activity against colon cancer HT-29 cell lines by 6-day assay; type: functional; settings: Homo sapiens, HT-29, 144 h
Method in brief: (§2)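 NCI 60-cell-line panel, sulforhodamine B protein stain. Seeding density set per line's growth; 24 h drug-free incubation, then test agent at five 10-fold dilutions up to 10^-4 M for 6 days of exposure. Growth inhibition derived from change in protein-stain optical density; log GI50 reported.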

[5] = system: ACHN; test: In vitro antitumor activity against Renal cancer ACHN cell lines by 6-day assay; type: functional; settings: Homo sapiens, 144 h; method in brief: as §2
[6] = system: K562; test: In vitro antitumor activity against Leukemia K-562 cell lines by 6-day assay; type: functional; settings: Homo sapiens, K562, 144 h; method in brief: as §2
[7] = system: MDA-N; test: In vitro antitumor activity against Breast cancer MDA-N cell lines by 6-day assay; type: functional; settings: Homo sapiens, 144 h; method in brief: as §2
[8] = system: A549; test: In vitro antitumor activity against Non-small cell lung cancer A549/ATCC cell lines by 6-day assay; type: functional; settings: Homo sapiens, A549, 144 h; method in brief: as §2
[9] = system: RXF 393; test: In vitro antitumor activity against Renal cancer RXF393 cell lines by 6-day assay; type: functional; settings: Homo sapiens, RXF 393, 144 h; method in brief: as §2
[10] = system: A498; test: In vitro antitumor activity against Renal cancer A498 cell lines by 6-day assay; type: functional; settings: Homo sapiens, A498, 144 h; method in brief: as §2
[11] = system: EKVX; test: In vitro antitumor activity against Non-small cell lung cancer EKVX cell lines by 6-day assay; type: functional; settings: Homo sapiens, 144 h; method in brief: as §2
[12] = system: SK-OV-3; test: In vitro antitumor activity against Ovarian cancer SK-OV-3 cell lines by 6-day assay; type: functional; settings: Homo sapiens, SK-OV-3, 144 h; method in brief: as §2
[13] = system: OVCAR-5; test: In vitro antitumor activity against Ovarian cancer OVCAR-5 cell lines by 6-day assay; type: functional; settings: Homo sapiens, OVCAR-5, 144 h; method in brief: as §2
[14] = system: NCI-H23; test: In vitro antitumor activity against Non-small cell lung cancer NCI-H23 cell lines by 6-day assay; type: functional; settings: Homo sapiens, NCI-H23, 144 h; method in brief: as §2
[15] = system: RPMI-8226; test: In vitro antitumor activity against Leukemia RPMI-8226 cell lines by 6-day assay; type: functional; settings: Homo sapiens, RPMI-8226, 144 h; method in brief: as §2
[16] = system: SF-268; test: In vitro antitumor activity against CNS cancer SF-268 cell lines by 6-day assay; type: functional; settings: Homo sapiens, SF-268, 144 h; method in brief: as §2
[17] = system: SR; test: In vitro antitumor activity against Leukemia SR cell lines by 6-day assay; type: functional; settings: Homo sapiens, 144 h; method in brief: as §2
[18] = system: SF-295; test: In vitro antitumor activity against CNS cancer SF-295 cell lines by 6-day assay; type: functional; settings: Homo sapiens, SF-295, 144 h; method in brief: as §2
[19] = system: MOLT-4; test: In vitro antitumor activity against Leukemia MOLT-4 cell lines by 6-day assay; type: functional; settings: Homo sapiens, MOLT-4, 144 h; method in brief: as §2
[20] = system: HL-60; test: In vitro antitumor activity against Leukemia HL-60(TB) cell lines by 6-day assay; type: functional; settings: Homo sapiens, HL-60, 144 h
Method in brief: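 NCI 60-line panel screen using a sulforhodamine B protein-stain read-out. Seeding density is set by each line's growth. After a 24-h drug-free period, compound is added at five 10-fold dilutions up to 10^-4 M. Exposure lasts 6 days, and growth inhibition (GI50) is taken from the change in stain optical density.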

[21] = system: SW-620; test: In vitro antitumor activity against colon cancer SW-620 cell lines by 6-day assay; type: functional; settings: Homo sapiens, SW-620, 144 h; method in brief: as §2
[22] = system: HCC 2998; test: In vitro antitumor activity against colon cancer HCC2998 cell lines by 6-day assay; type: functional; settings: Homo sapiens, HCC 2998, 144 h; method in brief: as §2
[23] = system: M14; test: In vitro antitumor activity against melanoma M14 cell lines by 6-day assay; type: functional; settings: Homo sapiens, M14, 144 h; method in brief: as §2
[24] = system: UO-31; test: In vitro antitumor activity against Renal cancer UO-31 cell lines by 6-day assay; type: functional; settings: Homo sapiens, UO-31, 144 h; method in brief: as §2
[25] = system: OVCAR-8; test: In vitro antitumor activity against Ovarian cancer OVCAR-8 cell lines by 6-day assay; type: functional; settings: Homo sapiens, OVCAR-8, 144 h; method in brief: as §2
[26] = system: SK-MEL-28; test: In vitro antitumor activity against melanoma SK-MEL-28 cell lines by 6-day assay; type: functional; settings: Homo sapiens, SK-MEL-28, 144 h; method in brief: as §2
[27] = system: SN12C; test: In vitro antitumor activity against Renal cancer SN12C cell lines by 6-day assay; type: functional; settings: Homo sapiens, 144 h; method in brief: as §2
[28] = system: CAKI-1; test: In vitro antitumor activity against Renal cancer CAKI-1 cell lines by 6-day assay; type: functional; settings: Homo sapiens, CAKI-1, 144 h; method in brief: as §2
[29] = system: NCI; test: In vitro antitumor activity against carcinoma cell lines by 6-day assay; type: functional, Homo sapiens; method in brief: as §2
[30] = system: BT-549; test: In vitro antitumor activity against Breast cancer BT-549 cell lines by 6-day assay; type: functional; settings: Homo sapiens, BT-549, 144 h; method in brief: as §2
[31] = system: HCT-116; test: In vitro antitumor activity against colon cancer HCT116 cell lines by 6-day assay; type: functional; settings: Homo sapiens, HCT-116, 144 h; method in brief: as §2
[32] = system: HCT-15; test: In vitro antitumor activity against colon cancer HCT-15 cell lines by 6-day assay; type: functional; settings: Homo sapiens, HCT-15, 144 h; method in brief: as §2
[33] = system: UACC-257; test: In vitro antitumor activity against melanoma UACC-257 cell lines by 6-day assay; type: functional; settings: Homo sapiens, UACC-257, 144 h; method in brief: as §2
[34] = system: 786-0; test: In vitro antitumor activity against Renal cancer 786-0 cell lines by 6-day assay; type: functional; settings: Homo sapiens, 786-0, 144 h; method in brief: as §2
[35] = system: COLO 205; test: In vitro antitumor activity against colon cancer COLO 205 cell lines by 6-day assay; type: functional; settings: Homo sapiens, COLO 205, 144 h; method in brief: as §2
[36] = system: SNB-19; test: In vitro antitumor activity against CNS cancer SNB-19 cell lines by 6-day assay; type: functional; settings: Homo sapiens, SNB-19, 144 h; method in brief: as §2
[37] = system: NCI-H322M; test: In vitro antitumor activity against Non-small cell lung cancer NCI-H322M cell lines by 6-day assay; type: functional; settings: Homo sapiens, 144 h; method in brief: as §2
[38] = system: IGROV-1; test: In vitro antitumor activity against Ovarian cancer IGROV1 cell lines by 6-day assay; type: functional; settings: Homo sapiens, IGROV-1, 144 h; method in brief: as §2
[39] = system: SNB-75; test: In vitro antitumor activity against CNS cancer SNB-75 cell lines by 6-day assay; type: functional; settings: Homo sapiens, SNB-75, 144 h; method in brief: as §2
[40] = system: U-251; test: In vitro antitumor activity against CNS cancer U251 cell lines by 6-day assay; type: functional; settings: Homo sapiens, U-251, 144 h; method in brief: as §2
[41] = system: DU-145; test: In vitro antitumor activity against Prostate cancer DU145 cell lines by 6-day assay; type: functional; settings: Homo sapiens, DU-145, 144 h; method in brief: as §2
[42] = system: UACC-62; test: In vitro antitumor activity against melanoma UACC-62 cell lines by 6-day assay; type: functional; settings: Homo sapiens, UACC-62, 144 h; method in brief: as §2
[43] = system: HOP-92; test: In vitro antitumor activity against Non-small cell lung cancer HOP92 cell lines by 6-day assay; type: functional; settings: Homo sapiens, HOP-92, 144 h; method in brief: as §2
[44] = system: CCRF-CEM; test: In vitro antitumor activity against Leukemia CCRF-CEM cell lines by 6-day assay; type: functional; settings: Homo sapiens, 144 h; method in brief: as §2
[45] = system: MDA-MB-435; test: In vitro antitumor activity against Breast cancer MDA-MB-435 cell lines by 6-day assay; type: functional; settings: Homo sapiens, MDA-MB-435, 144 h; method in brief: as §2
[46] = system: KM12; test: In vitro antitumor activity against colon cancer KM12 cell lines by 6-day assay; type: functional; settings: Homo sapiens, KM12, 144 h; method in brief: as §2
[47] = system: SK-MEL-5; test: In vitro antitumor activity against melanoma SK-MEL-5 cell lines by 6-day assay; type: functional; settings: Homo sapiens, SK-MEL-5, 144 h; method in brief: as §2
[48] = system: TK-10; test: In vitro antitumor activity against Renal cancer TK-10 cell lines by 6-day assay; type: functional; settings: Homo sapiens, TK-10, 144 h; method in brief: as §2

With `Nc1ccc(-c2nc3ccccc3[nH]2)cc1` the IC50 [1] was over 1 µM and the IC50 [2] was over 10 µM.

With `O=C(Nc1ccc(-c2nc3ccccc3s2)cc1)C(F)(F)F` the IC50 [1] was over 0.1 µM and the IC50 [2] was over 0.01 µM.

`O=C(CCl)Nc1ccc(-c2nc3ccccc3o2)cc1` gave an IC50 [1] of over 1 µM and an IC50 [2] of over 1 µM.

With `Nc1ccc(-c2nc3ccccc3o2)cc1` the IC50 [1] was over 1 µM, the IC50 [2] was over 0.1 µM and the “Mean log GI50” value [3] was -4.26 M.

`CC(=O)N(C(C)=O)c1ccc(-c2nc3ccccc3s2)cc1Cl` gave an IC50 [1] of over 1 µM and an IC50 [2] of over 10 µM.

Molecule `O=C(Nc1ccc(-c2nc3ccccc3s2)cc1)C(Cl)Cl` has an IC50 [1] of over 0.1 µM and an IC50 [2] of over 0.1 µM.

In the case of `Nc1ccc(-c2nc3ccccc3s2)cc1Br`, the GI50 [4] is reported as 24.5 µM, the GI50 [5] is reported as 44.7 µM and the GI50 [6] is reported as over 100 µM. The IC50 [1] was under 0.001 µM, the GI50 [7] was over 100 µM and the GI50 [8] was over 100 µM. For the same molecule, the GI50 [9] was 40.7 µM, the IC50 [2] was under 0.001 µM and the GI50 [10] was 0.191 µM. The GI50 [11] was 81.3 µM, the GI50 [12] was 58.9 µM and the GI50 [13] was under 0.01 µM. The GI50 [14] was 28.8 µM, the GI50 [15] was over 100 µM and the GI50 [16] was 34.7 µM. For the same molecule, the GI50 [17] was 47.9 µM, the GI50 [18] was 42.7 µM and the GI50 [19] was 46.8 µM. For the same molecule, the GI50 [20] was 9.55 µM, the GI50 [21] was 45.7 µM and the GI50 [22] was under 0.01 µM. It also gave a GI50 [23] of 64.6 µM, a GI50 [24] of 32.4 µM and a GI50 [25] of 43.7 µM. It also gave a GI50 [26] of over 100 µM, a GI50 [27] of over 100 µM and a GI50 [28] of over 100 µM. The “Mean log GI50” value [29] was -5.01 M, the GI50 [30] was 57.5 µM and the GI50 [31] was under 0.01 µM. The “Mean log GI50” value [3] was -4.67 M, the GI50 [32] was 31.6 µM and the GI50 [33] was under 0.01 µM. The GI50 [34] was 66.1 µM, the GI50 [35] was under 0.01 µM and the GI50 [36] was 47.9 µM. For the same molecule, the GI50 [37] was over 100 µM, the GI50 [38] was under 0.01 µM and the GI50 [39] was over 100 µM. For the same molecule, the GI50 [40] was 37.2 µM, the GI50 [41] was over 100 µM and the GI50 [42] was under 0.01 µM. For the same molecule, the GI50 [43] was 40.7 µM, the GI50 [44] was 40.7 µM and the GI50 [45] was 97.7 µM. For the same molecule, the GI50 [46] was 69.2 µM, the GI50 [47] was 15.8 µM and the GI50 [48] was under 0.01 µM.
